The term MBC denotes the smallest concentration meeting the test's criterion for killing. Read a low MBC as more potent killing. As usually defined, the MIC is the smallest concentration in the dilution series that meets the test's criterion for growth inhibition. The MFC is the lowest tested concentration that kills the fungus rather than only halting it. A high value points to less potent killing.

The test system of assay [1] is Listeria monocytogenes. Nature of the assay: Antibacterial activity against Listeria monocytogenes NCTC 7973 at […] degC measured after 72 hr by microdilution method. It is filed as functional. The following applies: NCTC 7973, 72 h. In short, it runs like this:
(§1)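 Bactericidal endpoint: after the 24 h broth microdilution (1.0×10⁴ CFU per well, LB broth, […] °C), wells were serially subcultured into plates of fresh broth and incubated a further 72 h. MBC was the lowest concentration with no visible growth, taken as 99.5% killing of the original inoculum.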
Background: Broth dilution looks for growth in wells or tubes with falling amounts of substance.

Assay [2] has as its system Proteus mirabilis. The assay is described as follows: Antibacterial activity against Proteus mirabilis at […] degC measured after 72 hr by microdilution method. The class given is functional. In short, it runs like this:
as §1

For assay [3], the system named is Salmonella typhimurium. Nature of the assay: Antibacterial activity against Salmonella enterica subsp. enterica serovar TyphimuriumATCC 13311 at […] degC measured after 72 hr by microdilution method. The class given is functional, Salmonella enterica subsp. enterica serovar Typhimurium. To be noted: ATCC 13311, 72 h. In short, it runs like this:
as §1

Assay [4] concerns Pseudomonas aeruginosa. The assay is described as follows: Antibacterial activity against Pseudomonas aeruginosa ATCC 27853 at […] degC measured after 72 hr by microdilution method. The class given is functional. The following applies: ATCC 27853, 72 h. The gist of the method:
as §1

The test system of assay [5] is Escherichia coli. Nature of the assay: Antibacterial activity against Escherichia coli ATCC 35210 at […] degC measured after 72 hr by microdilution method. It is filed as functional. To be noted: ATCC 35210, 72 h. The gist of the method: as §1
For assay [6], the system named is Staphylococcus aureus. The assay is described as follows: Antibacterial activity against Staphylococcus aureus ATCC 6538 at […] degC measured after 72 hr by microdilution method. It is filed as functional. To be noted: ATCC 6538, 72 h. In short, it runs like this: as §1
For assay [7], the system named is Micrococcus flavus. Nature of the assay: Antibacterial activity against Micrococcus flavus ATCC 10240 at […] degC measured after 72 hr by microdilution method. To be noted: ATCC 10240, 72 h. It is filed as functional. The gist of the method:
as §1

The subject of assay [8] is Bacillus cereus. Nature of the assay: Antibacterial activity against clinical isolate Bacillus cereus at […] degC measured after 72 hr by microdilution method. The class given is functional. In short, it runs like this:
as §1

For assay [9], the system named is Listeria monocytogenes. Nature of the assay: Antibacterial activity against Listeria monocytogenes NCTC 7973 at […] degC measured after 24 hr by microdilution method. It is filed as functional. The following applies: NCTC 7973, 24 h. The gist of the method: (§2)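 Bacteria suspended in sterile saline at 1.0×10⁵ CFU/ml and added at 1.0×10⁴ CFU per well to LB broth with compound (1 mg/ml) in 96-well plates. Incubated 24 h at […] °C. MIC was the lowest concentration without visible growth under a binocular microscope. OD 655 nm was read against a blank and a positive control.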

The subject of assay [10] is Salmonella typhimurium. Nature of the assay: Antibacterial activity against Salmonella enterica subsp. enterica serovar Typhimurium ATCC 13311 at […] degC measured after 24 hr by microdilution method. It is filed as functional. The following applies: ATCC 13311, 24 h. The gist of the method: as §2
The test system of assay [11] is Pseudomonas aeruginosa. Nature of the assay: Antibacterial activity against Pseudomonas aeruginosa ATCC 27853 at […] degC measured after 24 hr by microdilution method. The class given is functional. The following applies: ATCC 27853, 24 h. In short, it runs like this:
as §2

Assay [12] concerns Proteus mirabilis. The assay is described as follows: Antibacterial activity against Proteus mirabilis at […] degC measured after 24 hr by microdilution method. It is filed as functional. In short, it runs like this:
as §2

Assay [13] relates to Escherichia coli. Nature of the assay: Antibacterial activity against Escherichia coli ATCC 35210 at […] degC measured after 24 hr by microdilution method. It is filed as functional. The following applies: ATCC 35210, 24 h. In short, it runs like this:
as §2

Assay [14] relates to Staphylococcus aureus. Nature of the assay: Antibacterial activity against Staphylococcus aureus ATCC 6538 at […] degC measured after 24 hr by microdilution method. To be noted: ATCC 6538, 24 h. The class given is functional. In short, it runs like this: as §2
For assay [15], the system named is Bacillus cereus. Nature of the assay: Antibacterial activity against clinical isolate Bacillus cereus at […] degC measured after 24 hr by microdilution method. The class given is functional. The gist of the method: as §2
The test system of assay [16] is Micrococcus flavus. Nature of the assay: Antibacterial activity against Micrococcus flavus ATCC 10240 at […] degC measured after 24 hr by microdilution method. The class given is functional. To be noted: ATCC 10240, 24 h. The gist of the method:
as §2

The test system of a further assay is Fulvia fulva. The assay is described as follows: Antifungal activity against Passalora fulva TK5318 at 28 degC measured after 72 hr by microdilution method. It is filed as functional. The following applies: TK5318, 72 h. In short, it runs like this:
(§3)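 Fungi were kept on malt agar at 4 °C. Spores were washed off with sterile 0.85% saline containing 0.1% Tween 80 and adjusted to about 1.0×10⁵ per well. Compounds were dissolved in DMSO (1 mg/ml stock) and serially diluted in malt broth with inoculum in 96-well plates, 72 h at 28 °C, for MIC. MFC came from subculture into fresh broth for a further 72 h at 28 °C.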

The next assay relates to Aspergillus versicolor. The assay is described as follows: Antifungal activity against Aspergillus versicolor ATCC 11730 at 28 degC measured after 72 hr by microdilution method. It is filed as functional. The following applies: ATCC 11730, 72 h. The gist of the method: as §3
The test system of another assay is Aspergillus flavus. The assay is described as follows: Antifungal activity against Aspergillus flavus ATCC 9643 at 28 degC measured after 72 hr by microdilution method. The class given is functional. To be noted: ATCC 9643, 72 h. In short, it runs like this:
as §3

The test system of the next assay is Aspergillus niger. The assay is described as follows: Antifungal activity against Aspergillus niger ATCC 6275 at 28 degC measured after 72 hr by microdilution method. It is filed as functional. The following applies: ATCC 6275, 72 h. In short, it runs like this:
as §3

Another assay concerns Trichoderma viride. Nature of the assay: Antifungal activity against Hypocrea rufa IAM 5061 at 28 degC measured after 72 hr by microdilution method. It is filed as functional. To be noted: IAM 5061, 72 h. In short, it runs like this:
as §3

The next assay has as its system Aspergillus fumigatus. The assay is described as follows: Antifungal activity against plant isolate Aspergillus fumigatus at 28 degC measured after 72 hr by microdilution method. It is filed as functional. The gist of the method: as §3
For another assay, the system named is Penicillium ochrochloron. The assay is described as follows: Antifungal activity against Penicillium ochrochloron ATCC 9112 at 28 degC measured after 72 hr by microdilution method. It is filed as functional. The following applies: ATCC 9112, 72 h. In short, it runs like this: as §3
The next assay has as its system Talaromyces funiculosus. Nature of the assay: Antifungal activity against Talaromyces funiculosus ATCC 36839 at 28 degC measured after 72 hr by microdilution method. It is filed as functional. To be noted: ATCC 36839, 72 h. The gist of the method:
as §3

≈ marks a conversion by molar mass, not a printed value.

Regarding `CC1(C)S[C@@H]2[C@H](NC(=O)[C@H](N)c3ccccc3)C(=O)N2[C@H]1C(=O)O` [AMPICILLIN], the MBC worked out at 744 µM (≈ 260 µg/mL) in the assay with Listeria monocytogenes [1]; 492 µM (≈ 172 µg/mL) in the assay with Proteus mirabilis [2]; 492 µM (≈ 172 µg/mL) with Salmonella typhimurium [3]; 1240 µM (≈ 433 µg/mL) against Pseudomonas aeruginosa [4]; 492 µM (≈ 172 µg/mL) with Escherichia coli [5]; 372 µM (≈ 130 µg/mL) in the assay with Staphylococcus aureus [6]. Also, the minimal bactericidal concentration (MBC) with Micrococcus flavus [7] and in the assay on Bacillus cereus [8] was 372 µM (≈ 130 µg/mL) each time. Besides, the minimal inhibitory concentration (MIC) worked out at 372 µM (≈ 130 µg/mL) with Listeria monocytogenes [9]; 248 µM (≈ 86.7 µg/mL) against Salmonella typhimurium [10]; 744 µM (≈ 260 µg/mL) in the assay on Pseudomonas aeruginosa [11]; 372 µM (≈ 130 µg/mL) against Proteus mirabilis [12]; 372 µM (≈ 130 µg/mL) in the assay with Escherichia coli [13]; 248 µM (≈ 86.7 µg/mL) with Staphylococcus aureus [14]. Further, the MIC with Bacillus cereus [15] and in the assay with Micrococcus flavus [16] was 248 µM (≈ 86.7 µg/mL) in each case.

Take `c1ccc(-c2ccc(C(c3ccccc3)n3ccnc3)cc2)cc1` (centres undefined) [BIFONAZOLE]: the MFC is 640 µM (≈ 199 µg/mL) with Fulvia fulva; 640 µM (≈ 199 µg/mL) against Aspergillus versicolor; 640 µM (≈ 199 µg/mL) in the assay with Aspergillus flavus; 640 µM (≈ 199 µg/mL) with Aspergillus niger; 800 µM (≈ 248 µg/mL) in the assay on Trichoderma viride; 640 µM (≈ 199 µg/mL) against Aspergillus fumigatus. For the same compound, the minimal fungicidal concentration (MFC) came out at 640 µM (≈ 199 µg/mL) in the assay with Penicillium ochrochloron and 800 µM (≈ 248 µg/mL) against Talaromyces funiculosus. Besides, the minimum inhibitory concentration (MIC) worked out at 320 µM (≈ 99.3 µg/mL) with Fulvia fulva; 320 µM (≈ 99.3 µg/mL) with Aspergillus versicolor; 480 µM (≈ 149 µg/mL) in the assay on Aspergillus flavus; 480 µM (≈ 149 µg/mL) against Aspergillus niger; 640 µM (≈ 199 µg/mL) in the assay with Trichoderma viride; 480 µM (≈ 149 µg/mL) in the assay with Aspergillus fumigatus. In addition, the MIC in the assay with Penicillium ochrochloron came out at 480 µM (≈ 149 µg/mL); with Talaromyces funiculosus, 640 µM (≈ 199 µg/mL).

With `CN[C@@H]1[C@H](O[C@H]2[C@H](O[C@H]3[C@H](O)[C@@H](O)[C@H](N=C(N)N)[C@@H](O)[C@@H]3N=C(N)N)O[C@@H](C)[C@]2(O)C=O)O[C@@H](CO)[C@H](O)[C@H]1O` [STREPTOMYCIN], the minimal bactericidal concentration (MBC) in the assay on Listeria monocytogenes [1] worked out at 516 µM (≈ 300 µg/mL); with Proteus mirabilis [2] it was 344 µM (≈ 200 µg/mL); in the assay on Salmonella typhimurium [3] it was 344 µM (≈ 200 µg/mL); in the assay with Pseudomonas aeruginosa [4] it was 344 µM (≈ 200 µg/mL); in the assay with Escherichia coli [5], 344 µM (≈ 200 µg/mL); in the assay on Staphylococcus aureus [6] it was 344 µM (≈ 200 µg/mL). The figures for the MBC in the assay with Micrococcus flavus [7] and in the assay on Bacillus cereus [8] were 172 µM (≈ 100 µg/mL) and 86 µM (≈ 50 µg/mL), respectively. For the same compound, the minimal inhibitory concentration (MIC) is 258 µM (≈ 150 µg/mL) in the assay with Listeria monocytogenes [9]; 172 µM (≈ 100 µg/mL) with Salmonella typhimurium [10]; 172 µM (≈ 100 µg/mL) in the assay with Pseudomonas aeruginosa [11]; 172 µM (≈ 100 µg/mL) against Proteus mirabilis [12]; 172 µM (≈ 100 µg/mL) with Escherichia coli [13]; 172 µM (≈ 100 µg/mL) against Staphylococcus aureus [14]. Moreover, the MIC with Bacillus cereus [15] is 43 µM (≈ 25 µg/mL); in the assay with Micrococcus flavus [16], 86 µM (≈ 50 µg/mL).

Consider `CC(=O)N1CCN(c2ccc(OCC3COC(Cn4ccnc4)(c4ccc(Cl)cc4Cl)O3)cc2)CC1` (centres undefined) [KETOCONAZOLE], for which the minimum fungicidal concentration (MFC) in the assay on Fulvia fulva amounted to 950 µM (≈ 505 µg/mL); with Aspergillus versicolor it was 950 µM (≈ 505 µg/mL); against Aspergillus flavus, 3800 µM (≈ 2020 µg/mL); against Aspergillus niger, 950 µM (≈ 505 µg/mL); against Trichoderma viride, 5700 µM (≈ 3030 µg/mL); with Aspergillus fumigatus, 950 µM (≈ 505 µg/mL). The values for the minimal fungicidal concentration (MFC) with Penicillium ochrochloron and against Talaromyces funiculosus were 3800 µM (≈ 2020 µg/mL) and 950 µM (≈ 505 µg/mL), respectively. Besides, the MIC with Fulvia fulva stood at 380 µM (≈ 202 µg/mL); in the assay on Aspergillus versicolor, 380 µM (≈ 202 µg/mL); against Aspergillus flavus, 2850 µM (≈ 1510 µg/mL); with Aspergillus niger, 380 µM (≈ 202 µg/mL); against Trichoderma viride, 4750 µM (≈ 2520 µg/mL); against Aspergillus fumigatus, 380 µM (≈ 202 µg/mL). Also, the results for the minimum inhibitory concentration (MIC) in the assay with Penicillium ochrochloron and in the assay with Talaromyces funiculosus were 3800 µM (≈ 2020 µg/mL) and 380 µM (≈ 202 µg/mL), respectively.

Source of the values: ChEMBL document CHEMBL3045677, “Sulfonamide-1,2,4-thiadiazole derivatives as antifungal and antibacterial agents: synthesis, biological evaluation, lipophilicity, and conformational studies” (2010).
